In ChEMBL document CHEMBL4425126 (J Med Chem, 2016):
The source made the active and inactive calls. The calls are words filed in the database; no cut-off is given here.

Legend:
SW480 [1] = test: Induction of morphological changes in human SW480 cells assessed as induction of massive cell flattening at 2.5 uM incubated for 48 hrs by phase contrast microscopy; assay type: functional, cell-based
SW480 (Homo sapiens) = test: Cytotoxicity against human SW480 cells pre-incubated with CuCl2 for 60 mins followed by compound addition for 72 hrs by MTT assay
SW480 [2] = test: Induction of morphological changes in human SW480 cells assessed as induction of vesicular blebbing in cytosol at 2.5 uM incubated for 48 hrs by phase contrast microscopy; assay type: functional, cell-based
HL-60 = test: Induction of intracellular ROS generation in human HL60 cells at 1 and 5 uM in presence of CuCl2 incubated for 30 mins by DCF-DA staining based fluorescence assay; assay type: functional, cell-based
Outline: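 HL-60 cells (5 × 10^5 per sample, phenol-free Hanks balanced salt solution) were loaded with DCF-DA for 30 min. CuCl2 was added 15 min before the thiosemicarbazone, at a ligand:Cu ratio of 1:1 or 1:2. Drug exposure lasted a further 30 min, and mean fluorescence was read by flow cytometry. H2O2 (200 μM) served as control. Data are mean ± SD of three experiments.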

physchem = details: n-octanol/water, pH 7.4
SW480 [3] = test: Induction of morphological changes in human SW480 cells assessed as induction of vacuoles at 2.5 uM incubated for 24 hrs by phase contrast microscopy; assay type: functional, cell-based
Outline: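 SW480 cells (MEM + 10% FCS) were treated for 24 h and then photographed at 400× magnification with an sCMOS camera on a fluorescence microscope to visualise cytoplasmic vacuoles.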

## CNc1cccnc1/C=N/N=C(/N)S
SW480 [1]
  Activity: Active

## CNC(=S)N/N=C/c1ncccc1N
SW480 [1]
  Activity: Active

## CN(C)C(=S)NN=C(c1ccccn1)c1ccccn1
SW480 (Homo sapiens)
  Activity: Active

## CN(C)c1cccnc1/C=N/NC(N)=S
SW480 (Homo sapiens)
  Activity: Active

## CNC(=S)N/N=C/c1ncccc1N(C)C
SW480 [1]
  Activity: inactive
SW480 [2]
  Activity: Active
HL-60
  Activity: Active
SW480 (Homo sapiens)
  Activity: Active

## CN(C)C(=S)N/N=C/c1ncccc1N
HL-60
  Activity: Active
physchem
  logD: 1.3

## CN(C)C(=S)N/N=C/c1ncccc1N(C)C
SW480 [2]
  Activity: Active
SW480 [3]
  Activity: Active
HL-60
  Activity: Active

## CNc1cccnc1/C=N/NC(=S)N(C)C
SW480 [1]
  Activity: inactive
SW480 (Homo sapiens)
  Activity: Active

## NC(=S)N/N=C/c1ncccc1N
SW480 [1]
  Activity: Active
HL-60
  Activity: Active
SW480 (Homo sapiens)
  Activity: inactive
